# According to ChEMBL document CHEMBL1132483, “Fused bicyclic Gly-Asp beta-turn mimics with specific affinity for GPIIb-IIIa” (J Med Chem, 1999):
# pIC50: −log10 of the molar value.
# Assays:
# Homo sapiens [1] = species: Homo sapiens; assay: Concentration required to reduce ADP-induced platelet aggregation in platelet rich plasma by 50%.; format: functional
# How it was run: (§1)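 Human platelet-rich plasma was incubated for 1 min with varying test concentrations or vehicle, then aggregation was triggered with ADP. The response was followed turbidimetrically. IC50 is the concentration cutting the aggregation response by 50%, averaged from at least two determinations, with average error ±16%.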
# Homo sapiens [2] = species: Homo sapiens; assay: Concentration required to reduce ADP-induced platelet aggregation in platelet rich plasma by 50%; format: functional; how it was run: as §1
# [3] = target: Integrin alpha-IIb/beta-3 (Homo sapiens, UniProt P05106+P08514); assay: Inhibition of fibrinogen binding to purified human alpha IIb beta-3 integrin (GP IIb-IIIa); format: protein-complex assay
# [4] = Cmax (ng /mL) value after oral administration of 10 mg/kg in guinea pig.; format: ADME, organism-based, Cavia porcellus; design: dose 10 mg/kg, route oral; conditions: in vivo
# How it was run: (§2)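 Guinea pigs were fasted overnight and given a single 10 mg/kg oral gavage dose, formulated at 3 mg/mL in 50% poly(ethylene glycol) 300. Blood was drawn under isoflurane anesthesia into 3.8% trisodium citrate (9:1). Plasma was assayed by HPLC. AUC covers the 0-5 h time course, and Cmax is the peak plasma level.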
# [5] = AUC (ng h/mL) value after oral administration of 10 mg/kg in guinea pig.; format: ADME, organism-based, Cavia porcellus; design: dose 10 mg/kg, route oral; conditions: plasma; how it was run: as §2
# [6] = Cmax(ng /mL)values after oral administration of 10 mg/kg in guinea pig.; format: ADME, organism-based, Cavia porcellus; design: dose 10 mg/kg, route oral; conditions: in vivo; how it was run: as §2
# [7] = AUC(ng h/mL)values after oral administration of 10 mg/kg in guinea pig.; format: ADME, organism-based, Cavia porcellus; design: dose 10 mg/kg, route oral; conditions: plasma; how it was run: as §2
# [8] = Cmax(ng /mL)values after oral administration of 10 mg/kg in rat.; format: ADME, organism-based; design: dose 10 mg/kg, route oral; conditions: in vivo
# How it was run: (§3)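 Rats were fasted overnight and dosed once by oral gavage at 10 mg/kg, in vehicle of 50% poly(ethylene glycol) 300 at 3 mg/mL. Blood was collected under isoflurane into 3.8% trisodium citrate (9:1), and plasma was prepared for HPLC analysis. AUC refers to the sampled time course.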
# [9] = AUC(ng h/mL)values after oral administration of 10 mg/kg in rat.; format: ADME, organism-based; design: dose 10 mg/kg, route oral; conditions: plasma; how it was run: as §3
# Integrin alpha-IIb/beta-3, sequence (P05106 27-788 limits assumed): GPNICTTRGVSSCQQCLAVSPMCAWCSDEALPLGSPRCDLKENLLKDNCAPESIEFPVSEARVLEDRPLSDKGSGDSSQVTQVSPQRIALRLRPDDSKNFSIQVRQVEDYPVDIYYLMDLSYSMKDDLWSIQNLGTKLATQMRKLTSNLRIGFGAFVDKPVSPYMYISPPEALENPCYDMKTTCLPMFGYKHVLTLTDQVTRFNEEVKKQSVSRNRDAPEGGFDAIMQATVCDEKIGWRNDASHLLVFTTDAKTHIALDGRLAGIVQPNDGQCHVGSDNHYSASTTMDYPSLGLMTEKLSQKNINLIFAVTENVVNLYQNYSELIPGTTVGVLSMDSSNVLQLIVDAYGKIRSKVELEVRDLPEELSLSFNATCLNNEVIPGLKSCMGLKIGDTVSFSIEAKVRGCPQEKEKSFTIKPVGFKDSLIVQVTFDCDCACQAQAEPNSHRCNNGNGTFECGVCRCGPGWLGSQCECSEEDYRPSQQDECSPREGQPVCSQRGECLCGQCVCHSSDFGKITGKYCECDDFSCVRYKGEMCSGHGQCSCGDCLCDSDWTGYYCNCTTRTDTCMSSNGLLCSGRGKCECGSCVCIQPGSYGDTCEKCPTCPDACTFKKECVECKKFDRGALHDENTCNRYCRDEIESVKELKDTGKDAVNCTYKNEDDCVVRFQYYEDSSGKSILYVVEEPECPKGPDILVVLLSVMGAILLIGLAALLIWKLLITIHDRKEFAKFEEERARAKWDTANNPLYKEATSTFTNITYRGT
# Integrin alpha-IIb/beta-3, sequence (P08514 32-887 limits assumed): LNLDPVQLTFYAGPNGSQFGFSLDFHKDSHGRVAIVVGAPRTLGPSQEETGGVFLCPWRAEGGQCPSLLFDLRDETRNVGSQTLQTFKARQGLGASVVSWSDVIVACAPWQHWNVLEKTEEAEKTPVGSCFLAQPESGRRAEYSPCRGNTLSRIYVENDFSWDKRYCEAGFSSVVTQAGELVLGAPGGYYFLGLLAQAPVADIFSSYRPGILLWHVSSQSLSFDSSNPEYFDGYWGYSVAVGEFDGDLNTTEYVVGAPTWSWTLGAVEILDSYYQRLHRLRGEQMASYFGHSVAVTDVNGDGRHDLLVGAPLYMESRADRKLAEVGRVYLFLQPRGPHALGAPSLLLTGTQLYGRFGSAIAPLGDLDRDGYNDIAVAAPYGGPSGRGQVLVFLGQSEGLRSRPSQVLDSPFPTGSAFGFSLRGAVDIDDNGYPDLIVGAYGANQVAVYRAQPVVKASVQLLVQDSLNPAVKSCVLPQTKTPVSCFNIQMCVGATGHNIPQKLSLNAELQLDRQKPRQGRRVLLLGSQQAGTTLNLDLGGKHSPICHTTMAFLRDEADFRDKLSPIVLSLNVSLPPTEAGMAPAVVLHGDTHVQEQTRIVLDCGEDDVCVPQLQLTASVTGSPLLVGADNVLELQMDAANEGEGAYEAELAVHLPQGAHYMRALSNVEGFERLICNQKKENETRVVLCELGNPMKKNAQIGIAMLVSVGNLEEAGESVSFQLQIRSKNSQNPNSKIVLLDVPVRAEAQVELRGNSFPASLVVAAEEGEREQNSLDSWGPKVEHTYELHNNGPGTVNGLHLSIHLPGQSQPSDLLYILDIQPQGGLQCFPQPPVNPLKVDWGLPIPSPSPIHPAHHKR
# Integrin alpha-IIb/beta-3, sequence (P08514 891-1039 limits assumed): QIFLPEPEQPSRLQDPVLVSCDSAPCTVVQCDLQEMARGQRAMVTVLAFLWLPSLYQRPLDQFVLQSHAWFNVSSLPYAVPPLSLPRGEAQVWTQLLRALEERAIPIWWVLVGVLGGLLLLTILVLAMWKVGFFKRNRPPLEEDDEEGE
compound,measurement,setting,value
N=C(N)c1ccc(C(=O)Nc2ccc3c(c2)CCC(CC(=O)O)C3=O)cc1 (stereo unspecified),IC50,Homo sapiens [1],0.02 µg/mL
same,pIC50,Homo sapiens [2],7.22
N=C(N)c1ccc(COc2ccc3c(=O)n(CC(=O)O)ccc3c2)cc1,pIC50,[3],5.38
N=C(N)c1ccc(COc2ccc3c(c2)CCC(CC(=O)O)O3)cc1 (stereo unspecified),pIC50,Homo sapiens [2],5.60
same,pIC50,[3],7.41
CCOC(=O)Cn1ccc2cc(NC(=O)c3ccc(C(=N)N)cc3)ccc2c1=O,Cmax,[4],177 ng/mL
same,AUC,[5],543 ng·h/mL
CCOC(=O)Cc1cc2ccc(NC(=O)c3ccc(C(=N)N)cc3)cc2cn1,Cmax,[4],469 ng/mL
same,AUC,[5],1580 ng·h/mL
N=C(N)c1ccc(COc2ccc3c(c2)CN(CC(=O)O)C3=O)cc1,pIC50,[3],5.92
N=C(N)c1ccc(C(=O)Nc2ccc3c(c2)CCC(CC(=O)O)C3)cc1 (stereo unspecified),Cmax,[6],252 ng/mL
same,AUC,[7],903 ng·h/mL
same,pIC50,Homo sapiens [1],6.72
same,IC50,Homo sapiens [2],0.067 µg/mL
CCOC(=O)CC1CCc2cc(NC(=O)c3ccc(C(=N)N)cc3)ccc2C1 (stereo unspecified),Cmax,[6],1170 ng/mL
same,Cmax,[8],5060 ng/mL
same,AUC,[7],3700 ng·h/mL
same,AUC,[9],15900 ng·h/mL
N=C(N)c1ccc(COc2ccc(C(=O)NCC(=O)O)cc2)cc1,pIC50,[3],5.30
N=C(N)c1ccc(COc2ccc3c(c2)CC(=O)N(CC(=O)O)C3)cc1,pIC50,[3],5.24
N=C(N)c1ccc(C(=O)Nc2ccc3c(c2)CCN(CC(=O)O)C3)cc1,IC50,Homo sapiens [1],0.06 µg/mL
same,pIC50,Homo sapiens [2],6.77
CCOC(=O)CC1CCc2cc(NC(=O)c3ccc(C(=N)N)cc3)ccc2O1 (stereo unspecified),Cmax,[8],4850 ng/mL
same,AUC,[9],14800 ng·h/mL
CCOC(=O)CC1CCc2cc(NC(=O)c3ccc(C(=N)N)cc3)ccc2C1=O (stereo unspecified),Cmax,[6],1150 ng/mL
same,Cmax,[8],3630 ng/mL
same,AUC,[7],3990 ng·h/mL
same,AUC,[9],11200 ng·h/mL
N=C(N)c1ccc(C(=O)Nc2ccc3c(c2)CCN(CC(=O)O)C3=O)cc1,Cmax,[6],126 ng/mL
same,AUC,[7],400 ng·h/mL
same,pIC50,Homo sapiens [1],7.05
same,IC50,Homo sapiens [2],0.032 µg/mL
N=C(N)c1ccc(C(=O)Nc2ccc3c(c2)CCC(CC(=O)O)O3)cc1 (stereo unspecified),IC50,Homo sapiens [1],0.027 µg/mL
same,pIC50,Homo sapiens [2],6.72
same,pIC50,[3],8.70
N=C(N)c1ccc(COc2ccc3c(c2)CCCN(CC(=O)O)C3=O)cc1,pIC50,[3],6.22
N=C(N)c1ccc(COc2ccc3c(c2)CCC(CC(=O)O)C3=O)cc1 (stereo unspecified),pIC50,Homo sapiens [2],6.35
same,pIC50,[3],7.57
N=C(N)c1ccc(COc2ccc3c(c2)CCC(CC(=O)O)C3)cc1 (stereo unspecified),pIC50,Homo sapiens [2],4.48
same,pIC50,[3],6.59
N=C(N)c1ccc(COc2ccc3c(c2)CCN(CC(=O)O)C3)cc1,pIC50,Homo sapiens [2],6.48
